Measurements gathered from unrelated publications.
Each line is one published result; the experiments were not run side by side.
Target: Mitogen-activated protein kinase 7 (MAPK7, Homo sapiens, UniProt Q13164)

Structure (SMILES) | test | setting | remaining binding
O=C(NS(=O)(=O)c1ccc(NCC2CCOCC2)c([N+](=O)[O-])c1)c1ccc(N2CCN(Cc3ccc(C(F)(F)F)cc3-c3ccc(Cl)cc3)CC2)cc1Oc1cnc2[nH]ccc2c1 | cell-free assay, competition with immobilised ligand | 1 µM | 100%
COc1ccnn2ncc(-c3ccnc(N(C)C)n3)c12 | binding | 1 µM | 100%
O=C(NCCCN1CCOCC1)c1ccc(Nc2ncc(Cl)c(-c3ccc(Cl)s3)n2)cc1 | binding, competition with immobilised ligand | 1 µM | 28%
CNC(=O)Nc1ccc2c(c1)[C@@]1(CC2)OC(=O)N(CC(=O)N(Cc2ccc(F)cc2)[C@@H](C)C(F)(F)F)C1=O | cell-free assay, competition with immobilised ligand | 1 µM | 85%
N[C@H]1CCN(c2nccc(-c3cnn4ncccc34)n2)C1 | binding | 1 µM | 100%
C[C@@H](c1ccc(-n2cnc3c(N)ncnc32)cc1)N1CCc2nn(C)c(Cc3ccccc3)c2C1=O | binding, competition with immobilised ligand | 0.1 µM | 89%
CN(C)c1ncc(F)c(-c2cnn3ncccc23)n1 | binding | 1 µM | 99%
O=C(Nc1c[nH]nc1C(=O)NC1CCNCC1)c1cc(F)cc(F)c1 | binding, competition with immobilised ligand | 1 µM | 83%
COc1ccc2c(O[C@@H]3C[C@H]4C(=O)N[C@]5(C(=O)O)CC5/C=C\CCCCC[C@H](NC(=O)OC5CCCC5)C(=O)N4C3)cc(-c3csc(NC(=O)C(C)C)n3)nc2c1C (stereo partly shown) | cell-free assay, competition with immobilised ligand | 1 µM | 100%
Cc1cnn2ncc(-c3ccnc(N(C)C)n3)c2c1 | binding | 1 µM | 96%
Cc1cnc(Nc2ccc(C(=O)N3CCC(N4CCCC4)CC3)cc2)nc1-c1cc2ccccc2s1 | binding, competition with immobilised ligand | 1 µM | 21%
COc1cnc(Nc2cccc(S(N)(=O)=O)c2)nc1N1CCN(c2ccccc2)C(=O)C1 | binding, competition with immobilised ligand | 1 µM | 100%
COc1ncc2cc3ccccc3nc2c1C#N | cell-free assay, competition with immobilised ligand | 5 µM | 100%
CN(c1ccnc(CNc2nc(Nc3ccc4c(c3)CC(=O)N4)ncc2C(F)(F)F)n1)S(C)(=O)=O | cell-free assay, competition with immobilised ligand | 1 µM | 78%
COc1cnc(Nc2cccc(S(N)(=O)=O)c2)nc1N1CCN(c2ccccc2)CC1 | binding, competition with immobilised ligand | 1 µM | 100%
O=C(c1ccc(Nc2ncc(Cl)c(-c3ccc(Cl)s3)n2)cc1)N1CCC(N2CCCC2)CC1 | binding, competition with immobilised ligand | 1 µM | 7.1%
CN(C)c1nccc(-c2cnc3ncccn23)n1 | binding | 1 µM | 92%
O=C(Nc1cnc(Oc2ccc(F)cc2)nc1)N1CCc2ncccc2[C@@H]1c1ccc(F)cc1 | cell-free assay, competition with immobilised ligand | 1 µM | 96%
CC1CCCN1c1nccc(-c2cnn3ncccc23)n1 (stereo not shown) | binding | 1 µM | 100%
COc1cc(C(=O)N2CCC(N3CCN(C)CC3)CC2)ccc1Nc1ncc2c(n1)N(C)c1ccccc1C(=O)N2C | binding, competition with immobilised ligand | 10 µM | 0.05%
C[C@H]1CCN(c2nccc(-c3cnn4ncccc34)n2)C1 | binding | 1 µM | 93%
CS(=O)(=O)N1CCCC(NC(=O)[C@H](CCC2CCCCC2)NC(=O)c2ccc(CNC(=O)c3cnc4ccccn34)cc2)C1 (stereo partly shown) | cell-free assay, competition with immobilised ligand | 0.1 µM | 94%
